The values below come from ChEMBL document CHEMBL1667748, “Synthesis and anti-inflammatory evaluation of some new acyl-hydrazones bearing 2-aryl-thiazole” (2011).

Experiment [1] concerns Rattus norvegicus. The experiment is described as follows: Antiinflammatory activity against Wistar-Bratislava albino rat assessed as monocyte count at 3.2 mg/kg, ip (Rbv = 7.6+/-0.45%). Format: functional. Particulars: route intraperitoneal.
The species entered for experiment [2] is Rattus norvegicus. Kind of experiment: Induction of phagocytosis in Wistar-Bratislava albino rat PMNC using Escherichia coli suspension assessed as reduction in phagocytosis index after 30 mins. Format: functional.
The test system of experiment [3] is Rattus norvegicus. The experiment is described as follows: Antiinflammatory activity against Wistar-Bratislava albino rat assessed as leukocyte count at 3.2 mg/kg, ip (Rbv = 4952.7+/-436.9 number/mm'3). Format: functional. Particulars: route intraperitoneal.
Experiment [4] has as its system Rattus norvegicus. Kind of experiment: Antiinflammatory activity against Wistar-Bratislava albino rat assessed as neutrophil count at 3.2 mg/kg, ip (Rbv = 55.6+/-1.32%). Format: functional. As to conditions: route intraperitoneal.
The species named for experiment [5] is Rattus norvegicus. Kind of experiment: Induction of phagocytosis in Wistar-Bratislava albino rat PMNC using Escherichia coli suspension assessed as reduction in phagocytosis activity after 30 mins. It counts as functional.
For experiment [6], the system named is Rattus norvegicus. The experiment is described as follows: Antiinflammatory activity against Wistar-Bratislava albino rat assessed as reduction serum nitrate/nitrite concentration at 3.2 mg/kg, ip. Format: functional, organism-based. More on the design: dose 3.2 mg/kg. In outline:
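In rats given turpentine oil 0.6 mL/100 g i.m. plus i.p. treatment in 1% carboxymethyl cellulose suspension, serum nitrate was reduced to nitrite with VCl3 in acidic solution. Griess reagents (SULF, NEDD) were then added, and absorbance at 540 nm was read after about 30-45 min incubation.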

The test system of experiment [7] is Rattus norvegicus. Kind of experiment: Antiinflammatory activity against Wistar-Bratislava albino rat assessed as lymphocyte count at 3.2 mg/kg, ip (Rbv = 37+/-2.2%). Format: functional. As to conditions: route intraperitoneal.

Calls of active or inactive are those of the source. No cut-off for these calls is given here.

For the compound `Cc1ccc(-c2nc(CC(=O)N/N=C\c3ccc(OCC(=O)c4sc(-c5ccccc5)nc4C)cc3)cs2)cc1`, the Activity in the experiment with Rattus norvegicus [1] is given as 2.43%; in the experiment on Rattus norvegicus [3], 8742.85 /mm3; in the experiment with Rattus norvegicus [4], 66%; with Rattus norvegicus [7] it was 32.14%. Besides, the result in the experiment filed under Rattus norvegicus [2], in the experiment listed under Rattus norvegicus [5] and with Rattus norvegicus [6] was Active.

Take `Cc1ccc(-c2nc(CC(=O)N/N=C\c3ccc(OCc4csc(-c5ccc(Br)cc5)n4)cc3)cs2)cc1`: the Activity is listed as 2.71% in the experiment with Rattus norvegicus [1], 7314.28 /mm3 in the experiment with Rattus norvegicus [3], 68.28% with Rattus norvegicus [4] and 28.57% in the experiment with Rattus norvegicus [7].

For the compound `O=C(Cc1csc(-c2cccc(C(F)(F)F)c2)n1)N/N=C/c1ccccc1OCc1csc(-c2ccc(Br)cc2)n1`, the Activity is 2.57% in the experiment with Rattus norvegicus [1], 7837.14 /mm3 in the experiment on Rattus norvegicus [3], 68.85% with Rattus norvegicus [4] and 24.71% in the experiment on Rattus norvegicus [7]. Further, the result in the experiment filed under Rattus norvegicus [2] and in the experiment listed under Rattus norvegicus [5] was Active.

In the case of `Cc1ccc(-c2nc(CC(=O)N/N=C/c3ccccc3OCc3csc(-c4ccc(Br)cc4)n3)cs2)cc1`, the Activity in the experiment with Rattus norvegicus [1] is reported as 2.86%; in the experiment on Rattus norvegicus [3], 9300 /mm3; in the experiment with Rattus norvegicus [4] it was 67.71%; in the experiment on Rattus norvegicus [7], 29.14%. Besides, the outcome in the experiment on Rattus norvegicus [6] was inactive.

On to `O=C(Cc1csc(-c2cccc(C(F)(F)F)c2)n1)N/N=C\c1ccc(OCc2csc(-c3ccc(Br)cc3)n2)cc1`, for which the Activity is reported as 3.14% with Rattus norvegicus [1], 7402.85 /mm3 with Rattus norvegicus [3], 63.14% in the experiment with Rattus norvegicus [4] and 32% in the experiment on Rattus norvegicus [7]. In the experiment with Rattus norvegicus [6], the result was inactive.

In the case of `O=C(COc1ccc2c(=O)cc(-c3ccccc3)oc2c1)N/N=C/c1cccc(OCc2csc(-c3ccc(Br)cc3)n2)c1`, the Activity in the experiment on Rattus norvegicus [1] was 3.28%; in the experiment with Rattus norvegicus [3], 8000 /mm3; in the experiment with Rattus norvegicus [4], 57.43%; in the experiment with Rattus norvegicus [7], 39.86%. The outcome in the experiment filed under Rattus norvegicus [2], in the experiment listed under Rattus norvegicus [5] and in the experiment with Rattus norvegicus [6] was Active.

For `O=C(COc1ccc2c(=O)cc(-c3ccccc3)oc2c1)N/N=C\c1ccc(OCc2csc(-c3ccccc3)n2)cc1`, the Activity in the experiment with Rattus norvegicus [1] is 3.71%; in the experiment on Rattus norvegicus [3], 8228.57 /mm3; in the experiment with Rattus norvegicus [4], 76%; in the experiment on Rattus norvegicus [7], 23.57%. Besides, the outcome in the experiment listed under Rattus norvegicus [2] and in the experiment listed under Rattus norvegicus [5] was Active. The outcome in the experiment with Rattus norvegicus [6] was inactive.

For the compound `Cc1ccc(-c2nc(CC(=O)N/N=C/c3cccc(OCc4csc(-c5ccccc5)n4)c3)cs2)cc1`, the Activity is listed as 2.86% with Rattus norvegicus [1], 8620 /mm3 with Rattus norvegicus [3], 73.29% in the experiment with Rattus norvegicus [4] and 19.71% in the experiment on Rattus norvegicus [7]. Moreover, the outcome in the experiment with Rattus norvegicus [6] was inactive.

Consider `Cc1cnc(NC(=O)C2=C(O)c3ccccc3S(=O)(=O)N2C)s1` [MELOXICAM], for which the Activity with Rattus norvegicus [1] is 2%; in the experiment on Rattus norvegicus [3], 7660 /mm3; in the experiment on Rattus norvegicus [4], 66.57%; with Rattus norvegicus [7], 32.28%.

Regarding `O=C(Cc1csc(-c2cccc(C(F)(F)F)c2)n1)N/N=C/c1cccc(OCc2csc(-c3ccccc3)n2)c1`, the Activity is recorded as 2.4% in the experiment with Rattus norvegicus [1], 9540 /mm3 with Rattus norvegicus [3], 61.71% in the experiment with Rattus norvegicus [4] and 32.28% with Rattus norvegicus [7]. Besides, the outcome in the experiment listed under Rattus norvegicus [2] and in the experiment filed under Rattus norvegicus [5] was Active.

For the compound `O=C(Cc1csc(-c2cccc(C(F)(F)F)c2)n1)N/N=C/c1cccc(OCc2csc(-c3ccc(Br)cc3)n2)c1`, the Activity with Rattus norvegicus [1] is recorded as 2.86%; in the experiment on Rattus norvegicus [3], 6914.28 /mm3; with Rattus norvegicus [4] it was 70.86%; in the experiment with Rattus norvegicus [7], 23.43%. Also, the outcome in the experiment filed under Rattus norvegicus [5] and in the experiment with Rattus norvegicus [6] was Active.

Turning to `O=C(Cc1csc(-c2cccc(C(F)(F)F)c2)n1)N/N=C\c1ccc(OCc2csc(-c3ccccc3)n2)cc1`, the Activity with Rattus norvegicus [1] is on record as 2%; in the experiment with Rattus norvegicus [3], 5664.28 /mm3; with Rattus norvegicus [4], 82.28%; with Rattus norvegicus [7] it was 20.71%. In addition, the result in the experiment listed under Rattus norvegicus [2] and in the experiment filed under Rattus norvegicus [5] was Active. Besides, the outcome in the experiment on Rattus norvegicus [6] was inactive.

On to `Cc1ccc(-c2nc(CC(=O)N/N=C\c3ccc(OCc4csc(-c5ccccc5)n4)cc3)cs2)cc1`, for which the Activity in the experiment on Rattus norvegicus [1] is 1.86%; in the experiment on Rattus norvegicus [3] it was 3271.43 /mm3; in the experiment with Rattus norvegicus [4], 52.57%; in the experiment with Rattus norvegicus [7], 21.43%. In the experiment on Rattus norvegicus [6], the result was inactive.

Consider `O=C(COc1ccc2c(=O)cc(-c3ccccc3)oc2c1)N/N=C/c1cccc(OCc2csc(-c3ccccc3)n2)c1`, for which the Activity is listed as 2.6% in the experiment on Rattus norvegicus [1], 12100 /mm3 with Rattus norvegicus [3], 71.71% in the experiment with Rattus norvegicus [4] and 24% in the experiment on Rattus norvegicus [7]. The outcome in the experiment with Rattus norvegicus [6] was Active.

In the case of `Cc1nc(-c2ccccc2)sc1C(=O)COc1ccc(/C=N\NC(=O)Cc2csc(-c3cccc(C(F)(F)F)c3)n2)cc1`, the Activity is 2% in the experiment with Rattus norvegicus [1], 10200 /mm3 with Rattus norvegicus [3], 78% with Rattus norvegicus [4] and 18% with Rattus norvegicus [7]. For the same compound, the outcome in the experiment filed under Rattus norvegicus [2] and in the experiment on Rattus norvegicus [6] was Active.
